{"data": "Experimental data pooled from the literature", "cell line": "L02", "effect on": "cell growth or viability", "note": "Each line is one published result; the experiments were not run side by side."}
{"Compound": "Cc1cc(Oc2ccc(NC(=O)c3sc(-c4ccccn4)nc3C)cc2)c2nncn2n1", "assay": "MTT", "IC50 [µM]": "> 50"}
{"Compound": "Oc1c(I)cc(I)c2cccnc12", "assay": "MTT", "conditions": "48 h", "IC50 [µM]": 71}
{"Compound": "COc1cc(C2Oc3cc([C@H]4Oc5cc(O)cc(O)c5C(=O)[C@@H]4O)ccc3OC2CO)ccc1O (stereo partly shown)", "assay": "CCK-8", "conditions": "72 h", "IC50 [µM]": "> 300"}
{"Compound": "COc1ccnc(-c2cc(OC)ccn2)c1", "assay": "MTT", "conditions": "48 h", "IC50 [µM]": "> 50"}
{"Compound": "COc1ccc(NC(=O)Nc2ccc(OCc3nccc(OC)c3OC)cc2)cc1", "assay": "MTT", "conditions": "72 h", "IC50 [µM]": "> 100"}
{"Compound": "Cc1cc(Oc2ccc(NC(=O)c3sc(-c4ccncc4)nc3C)cc2)n2ncnc2n1", "assay": "MTT", "IC50 [µM]": "> 50"}
{"Compound": "COCCCOc1ccnc(COc2ccc(NC(=O)Nc3ccc(Cl)cc3)cc2)c1C", "assay": "MTT", "conditions": "72 h", "IC50 [µM]": "> 100"}
{"Compound": "Oc1c(Br)cc(Br)c2cccnc12", "assay": "MTT", "conditions": "48 h", "IC50 [µM]": "> 100"}
{"Compound": "Cc1c(OCC(F)(F)F)ccnc1COc1ccc(NC(=O)Nc2ccc(Cl)c(C(F)(F)F)c2)cc1", "assay": "MTT", "conditions": "72 h", "IC50 [µM]": "> 100"}
{"Compound": "Cc1cc(Oc2ccc(NC(=O)c3cc(-c4cccs4)no3)cc2F)c2nncn2n1", "assay": "MTT", "IC50 [µM]": "> 50"}
